Results pooled from the literature.
Protocols differ between the studies behind these lines. pEC50, pIC50, pKd, pKi: −log10 of the molar value.
CES2: Cocaine esterase (CES2, Homo sapiens, UniProt O00748)
SLC6A2: Sodium-dependent noradrenaline transporter (SLC6A2, Homo sapiens, UniProt P23975)
Oprk1: Kappa-type opioid receptor (Oprk1, Mus musculus, UniProt P33534)
FPR1: fMet-Leu-Phe receptor (FPR1, Homo sapiens, UniProt P21462)

`COc1cc2c(cc1OC)C(=O)/C(=C/C1CCCCC1)C2` has a pIC50 of 5.62 (CES2; enzyme activity, inhibitor, fluorescence; with preincubation).
`CCn1c(=O)[nH]c2cc(C(=O)NC(c3ccc(F)cc3)c3cnn(C)c3)ccc2c1=O` (stereo not shown) gave a pKd of 5.52 (WD repeat-containing protein 91 (Homo sapiens, UniProt A4D1P6); binding, SPR).
`CCOC(=O)[C@@]12C[C@@H]1[C@@H](n1cnc3c(NCCCCCc4ccccc4)nc(I)nc31)[C@H](O)[C@@H]2O` gave a pKi of 5.34 (SLC6A2; ligand displacement, radioligand).
`CC(C)[C@@H](CN1CCc2ccccc2C1)NC(=O)c1cccc(-c2ccc(F)cc2)c1` gave a pKi of 4.89 (Oprk1; ligand displacement, radioligand).
`O=c1c(O[C@@H]2O[C@H](CO)[C@H](O)[C@H](O)[C@H]2O)c(-c2ccc(O)c(O)c2)oc2cc(O)cc(O)c12` gave a pKd of 4.71 (srtA (Staphylococcus aureus, UniProt Q2FV99); binding, SPR).
`N#Cc1ccc(C[C@@H](Nc2c(Nc3ccc(Br)cc3)c(=O)c2=O)C(=O)N2CCc3ccccc32)cc1` gave a pEC50 of 4.48 (FPR1; calcium signal, agonist).
The pEC50 of `CNc1nc(C#Cc2ccc(Cl)s2)nc2c1ncn2[C@H]1[C@H](O)[C@H](O)[C@]2(CC#N)C[C@H]12` is reported as 5.41 (SLC6A2; ligand displacement, radioligand).
The pIC50 of `O=C1NC(=O)C(c2ccccc2)(c2ccccc2)N1` is reported as < 4.00 (CES2; enzyme activity, inhibitor, fluorescence; with preincubation).
`CCOC(=O)[C@@]12C[C@@H]1[C@@H](n1cnc3c(Nc4ccccc4)nc(C#Cc4ccc(Cl)s4)nc31)[C@H](O)[C@@H]2O` has a pKi of 5.64 (SLC6A2; ligand displacement, radioligand).
With `N#Cc1ccc(C[C@H](NC(=O)c2cc3ccc(F)cc3[nH]2)C(=O)N2CCc3ccccc32)cc1` the pEC50 was 4.64 (FPR1; calcium signal, agonist).
`OC[C@@]12C[C@@H]1[C@@H](n1cnc3c(N[C@@H](C4CCC4)C4CC4)nc(C#Cc4ccc(Cl)s4)nc31)[C@H](O)[C@@H]2O` gave a pKi of 5.74 (SLC6A2; ligand displacement, radioligand).
The pKi of `CC(C)[C@@H](CN1CCc2ccccc2C1)NC(=O)c1cccc(-c2cccnc2)c1` is reported as 5.21 (Oprk1; ligand displacement, radioligand).
For `COc1cc2c(cc1OC)C(=O)/C(=C/c1ccc(C)cc1Cl)C2`, the pIC50 was < 4.00 (CES2; enzyme activity, inhibitor, fluorescence; with preincubation).
With `NCC(=O)O` the pKd was 1.96 (ltaA (Aeromonas jandaei, UniProt O07051); binding, absorbance).
`CCc1ccccc1/C=C1\Cc2cc(OC)c(OC)cc2C1=O` has a pIC50 of 5.83 (CES2; enzyme activity, inhibitor, fluorescence; with preincubation).
`Cc1cccc(-c2nnc(N[C@@H](Cc3ccc(C#N)cc3)C(=O)N3CCc4ccccc43)o2)c1` has a pEC50 of 4.71 (FPR1; calcium signal, agonist).
For `COc1cc2c(cc1OC)C(=O)/C(=C/C1CCCC1)C2`, the pIC50 was 5.20 (CES2; enzyme activity, inhibitor, fluorescence; with preincubation).
The pIC50 of `O=C(CCNC(=O)CNC(=O)CC(c1ccccc1)(c1ccccc1)c1ccccc1)NC[C@@H]1CCCN(Cc2ccc(F)nc2)C1` is reported as < 4.52 (Muscarinic acetylcholine receptor M5 (CHRM5, Homo sapiens, UniProt P08912); ligand displacement, radioligand; cell membranes).
`CCOC(=O)[C@@]12C[C@@H]1[C@@H](n1cnc3c(NCCCCCCc4ccccc4)nc(I)nc31)[C@H](O)[C@@H]2O` has a pKi of 5.27 (SLC6A2; ligand displacement, radioligand).
`COc1cc2c(cc1OC)C(=O)/C(=C/c1cccc3ccccc13)C2` has a pIC50 of 4.82 (CES2; enzyme activity, inhibitor, fluorescence; with preincubation).
With `CC(=O)N[C@@H](C)c1cc(Cl)ccc1C1CCN(C(=O)[C@@H]2CN(C(C)(C)C)C[C@H]2c2ccc(F)cc2F)CC1` the pEC50 was 8.11 (Melanocortin receptor 4 (MC4R, Homo sapiens, UniProt P32245); cAMP, agonist).
For `N#CC[C@@]12C[C@@H]1[C@@H](n1cnc3c(NCc4cccc(Cl)c4)nc(C#Cc4ccc(Cl)s4)nc31)[C@H](O)[C@@H]2O`, the pKi was 5.39 (SLC6A2; ligand displacement, radioligand).
`CC(C)[C@@H](CN1CCc2ccccc2C1)NC(=O)c1ccc([N+](=O)[O-])s1` has a pKi of 5.04 (Oprk1; ligand displacement, radioligand).
With `OC[C@@]12C[C@@H]1[C@@H](n1cnc3c(NCCCCCCc4ccccc4)nc(I)nc31)[C@H](O)[C@@H]2O` the pKi was 5.85 (SLC6A2; ligand displacement, radioligand).
For `CN1C(C(=O)Nc2ccccn2)=C(O)c2ccccc2S1(=O)=O`, the pIC50 was < 4.00 (CES2; enzyme activity, inhibitor, fluorescence; with preincubation).
With `CCOC(=O)[C@@]12C[C@@H]1[C@@H](n1cnc3c(NCc4cccc(Cl)c4)nc(C#Cc4ccc(Cl)s4)nc31)[C@H](O)[C@@H]2O` the pKi was 5.92 (SLC6A2; ligand displacement, radioligand).
`COc1cc2c(cc1OC)C(=O)/C(=C/c1ccc(C)c(C)c1)C2` has a pIC50 of < 4.00 (CES2; enzyme activity, inhibitor, fluorescence; with preincubation).
With `CC(C)[C@@H](CN1CCc2ccccc2C1)NC(=O)c1c(Cl)cncc1Cl` the pKi was 4.40 (Oprk1; ligand displacement, radioligand).
